Results from ChEMBL document CHEMBL1142162, “Synergistic interactions of the antiretroviral protease inhibitors saquinavir and ritonavir with chloroquine and mefloquine against Plasmodium falciparum in vitro” (Antimicrob Agents Chemother, 2007).
The source made the active and inactive calls. The rule behind the calls is not given here.

Columns and labels:
Assay type in all cases: functional, organism-based
Plasmodium falciparum [1] = test: Antimalarial activity against Plasmodium falciparum D10
Method in brief: (§1)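 P. falciparum clones kept in modified candle jars; triplicate wells holding 100 µl culture (2% hematocrit, 1% parasitemia) plus 100 µl drug dilution or control. Growth read by tritiated hypoxanthine incorporation, media and vehicle controls on each plate. Experiments repeated at least twice; EC50 derived from pooled data of all experiments.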

Plasmodium falciparum [2] = test: Antimalarial activity against Plasmodium falciparum Dd2; method in brief: as §1
Plasmodium falciparum [3] = test: Antimalarial activity against Plasmodium falciparum FAC8; method in brief: as §1

| Compound | EC50 (Plasmodium falciparum [1]) [µM] | EC50 (Plasmodium falciparum [2]) [µM] | Activity (Plasmodium falciparum [2]) | EC50 (Plasmodium falciparum [3]) [µM] |
| --- | --- | --- | --- | --- |
| CC(C)(C)NC(=O)[C@@H]1C[C@@H]2CCCC[C@@H]2CN1C[C@@H](O)[C@H](Cc1ccccc1)NC(=O)[C@H](CC(N)=O)NC(=O)c1ccc2ccccc2n1 [SAQUINAVIR] | 5.5 | 0.96 |  |  |
| CC(C)C[C@H](NC(=O)[C@@H](O)[C@H](N)Cc1ccccc1)C(=O)O [UBENIMEX] |  | 5.1 |  |  |
| CCN(CC)CCCC(C)Nc1ccnc2cc(Cl)ccc12 (stereo not drawn) [CHLOROQUINE] |  | 0.055 |  |  |
| O[C@@H](c1cc(C(F)(F)F)nc2c(C(F)(F)F)cccc12)[C@H]1CCCCN1 [MEFLOQUINE] | 0.064 | 0.06 |  | 0.023 |

Continued, in another order:

| EC50 (Plasmodium falciparum [1]) [µM] | EC50 (Plasmodium falciparum [2]) [µM] | Compound | Activity (Plasmodium falciparum [2]) | EC50 (Plasmodium falciparum [3]) [µM] |
| --- | --- | --- | --- | --- |
| 14 |  | CC(C)CC(=O)N[C@H](C(=O)N[C@H](C(=O)N[C@@H](CC(C)C)[C@@H](O)CC(=O)N[C@@H](C)C(=O)N[C@@H](CC(C)C)[C@@H](O)CC(=O)O)C(C)C)C(C)C [PEPSTATIN] | inactive |  |
|  | 2.9 | CC(C)C[C@H](NC(=O)[C@H]1O[C@@H]1C(=O)O)C(=O)NCCCCN=C(N)N [E-64] |  |  |
| 1.1 | 0.85 | CC(C)c1nc(CN(C)C(=O)N[C@H](C(=O)N[C@@H](Cc2ccccc2)C[C@H](O)[C@H](Cc2ccccc2)NC(=O)OCc2cncs2)C(C)C)cs1 [RITONAVIR] |  | 7 |
